From ChEMBL document CHEMBL1671796, “Development of non-peptide ligands of growth factor receptor-bound protein 2-SRC homology 2 domain using molecular modeling and NMR spectroscopy” (J Med Chem, 2011)
Active and inactive are the calls of the source. The rule behind the calls is not given here.

How the values were obtained:
[1] = target: T1, Growth factor receptor-bound protein 2 (Homo sapiens, UniProt P62993); experiment: Displacement of biotin-Ahx-PSpYVNVQN from Grb2-SH2 at 5 mM by competition binding assay
[2] = target: T1, Growth factor receptor-bound protein 2; experiment: Displacement of biotin-Ahx-PSpYVNVQN from Grb2-SH2 by competition binding assay
[3] = tested on: MCF7; experiment: Cytotoxicity against HER2-positive human MCF7 cells after 24 hrs by MTT assay; assay type: functional, cell-based; conditions: MCF7, 24 h
Method in brief: (§1)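 Human breast cancer cells tested at 50 and 100 μM: HER2-positive MCF7 and HER2-negative MCF7 and MDA-231. N1 fibroblasts were run alongside at the same two concentrations.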

[4] = tested on: MCF7; experiment: Cytotoxicity against HER2-negative human MCF7 cells after 24 hrs by MTT assay; assay type: functional, cell-based; method in brief: as §1
[5] = tested on: MDA-MB-231; experiment: Cytotoxicity against HER2-negative human MDA231 cells after 24 hrs by MTT assay; assay type: functional, cell-based; method in brief: as §1
[6] = target: T1, Growth factor receptor-bound protein 2; experiment: Inhibition of HER2-Grb2 interaction in HER2-positive human MCF7 cells assessed as decrease in interaction at 50 uM by immunoblotting; assay type: cell-based; design: scale not given: the % may be the effect or the level left

Row | Compound | inhibition [1] [%] | IC50 [2] [µM] | also measured
1 | CC(=O)N[C@@H](Cc1ccc(OP(=O)(O)O)cc1)C(=O)NCCc1cnc[nH]1 | < 10 |  | 
2 | O=C(N[C@@H](Cc1ccc(OP(=O)(O)O)cc1)C(=O)NCCN1CCNC1=O)c1ccccc1 | < 10 |  | 
3 | CC(=O)N[C@@H](Cc1ccc(OP(=O)(O)O)cc1)C(=O)NC1(CCN2CCCNC2=O)CCCCC1 |  | 56 | IC50 [3]: 100 µM; Activity [4]: inactive; Activity [5]: inactive; Activity [6]: 30%
4 | O=C(N[C@@H](Cc1ccc(OP(=O)(O)O)cc1)C(=O)NCCCN1CCCC1=O)c1ccccc1 | < 10 |  | 
5 | O=C(O)C[C@@H](Cc1ccc(CP(=O)(O)O)cc1)C(=O)NC1(C(=O)N[C@@H](CC(=O)O)C(=O)NCCCc2cccc3ccccc23)CCCCC1 |  | 0.008 | 
6 | CCCC(=O)N[C@@H](Cc1ccc(OP(=O)(O)O)cc1)C(=O)NCCCN1CCCC1=O | < 10 |  | 
7 | O=C(N[C@@H](Cc1ccc(OP(=O)(O)O)cc1)C(=O)NCCCN1CCCNC1=O)c1ccccc1 | < 10 |  | 
8 | CCCC(=O)N[C@@H](Cc1ccc(OP(=O)(O)O)cc1)C(=O)NCCN1CCNC1=O |  | 1330 | 
9 | CC(=O)N[C@@H](Cc1ccc(OP(=O)(O)O)cc1)C(=O)NCCCN1CCCC1=O | < 10 |  | 

Now from value to compound, other results behind:

Row | inhibition [1] [%] | IC50 [2] [µM] | Compound | also measured
10 |  | 2310 | CC(=O)NC(Cc1ccc(OP(=O)(O)O)cc1)C(=O)NCCCN1CCCNC1=O (racemic) | 
11 |  | 174 | CC(=O)N[C@@H](Cc1ccc(OP(=O)(O)O)cc1)C(=O)NCCCN1CCCNC1=O | 
12 | < 10 |  | CC(=O)N[C@H](Cc1ccc(OP(=O)(O)O)cc1)C(=O)NCCCN1CCCNC1=O | 
13 | < 10 |  | CC(=O)N[C@@H](Cc1ccc(OP(=O)(O)O)cc1)C(=O)NCCN1CCNC1=O | 
14 |  | 314 | CCCC(=O)N[C@@H](Cc1ccc(OP(=O)(O)O)cc1)C(=O)NCCCN1CCCNC1=O | 
